Compound activity from PubChem.
A selection: hits, their analogues and other compounds. The true share with any hit is near 11%.
M1 antagonist: M1 muscarinic receptor (rat) antagonism. P08482. CHO-M1 cells, Fluo-4 calcium, ACh EC80 antagonist mode; active compounds read low. B-score at 10 µM. 64,000 compounds, 3.4% hits;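 active = calcium fluorescence response, raw or row-and-column corrected B-score, differing from the plate sample mean either way at a set confidence level, mostly lower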
mHtt clearance: compounds clearing mutant huntingtin protein | HeLa Exon1htt(103Q)mCFP, aggregate imaging; zero = plate's median compound well | 47,000 compounds, 0.42% hits | inhibition, % at 1.5 µM | AID 853;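 active = inhibition of aggregate fluorescence above about 70%, also judged a hit by eye on the cell image, limit read from the data, passing the limit was not always enough; inconclusive = no rule stated for this call; inactive = not judged a hit on image review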;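 note: cells exposed to compound for three days before fixation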
M1 ag: agonists of M1 muscarinic receptor; CHO-M1 cells, Fluo-4 calcium fluorescence, agonist mode; active compounds read high; B-score at 10 µM; 64,000 compounds, 3% hits; AID 626;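 active = fluorescence rise, raw or as B-score row- and column-corrected plate score, outside the 99.7% band of its plate's samples, either direction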
D1 mod: D1 dopamine receptor (human) allosteric modulation | 58,000 compounds, 5.9% hits | B-score at 10 µM | P21728 | HEK293 D1, CRE-luciferase, dopamine EC30 potentiation; actives deviate in either direction;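 active = luminescence count or its row- and column-corrected plate score outside the 99.7% band of the plate's sample wells, on either side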
RORA act: RORA (human) activation; P35398; CHO-K1 Gal4-RORA LBD luciferase reporter, luminescence; percent increase over mock-subtracted basal signal; activation, % at 10 µM; 65,000 compounds, 1.5% hits;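 active = activation above the mean of all tested compounds plus 3 SD, cut at about 49% in these data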
SF-1 act: SF-1 (human) activation | CHO-K1 Gal4-SF-1 LBD luciferase reporter; % increase over DMSO SF-1-specific signal | activation, % at 10 µM | Q13285 | 65,000 compounds, 1.9% hits;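 active = activation above the mean activation of all tested compounds plus 3 SD, cut at about 50% in these data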
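Compound – one dose, 10 µM compound, 1% DMSO · Test system – transient Gal4-SF-1 LBD reporter, CHO-K1 · Input – 4,000 cells in each well · Read-out basis – percent activation relative to DMSO median and mock-transfected background · Replicates – single measurement per compound · Technique – steady-glow luciferase luminescence, read after 15 min reagent incubation · Timing – 20 h compound treatment, 37 °C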
M1 agonist conf: rat M1 muscarinic agonism, confirmation | shares compounds with M1 ag | 1,700 compounds, 19% hits | fluorescence change (max-min) at 10 µM | CHO-M1 cells, Fluo-4 calcium fluorescence, agonist mode; actives lie on both sides | AID 1488;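 active = fluorescence change differs from the solvent-only DMSO control mean at a set confidence level in both duplicate runs; inconclusive = differs from solvent-only control mean in just one of two runs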;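 note: an EC20 dose of acetylcholine follows compound addition during the same imaging run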
M4 ag counter: rat M4 muscarinic agonism, M1 counter-screen; AID 1741; fluorescence change (max-min) at 10 µM; 1,700 compounds, 9% hits; CHO M4/Gqi5 cells, Fluo-4 calcium fluorescence, agonist mode; actives lie on both sides; shares compounds with M1 ag;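 active = fluorescence change differing from the plate's solvent-only control wells at 99.7% confidence in both duplicates, whether higher or lower; inconclusive = differs from solvent controls in only one of two duplicates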
Target sequence (P08485 whole entry, looked up): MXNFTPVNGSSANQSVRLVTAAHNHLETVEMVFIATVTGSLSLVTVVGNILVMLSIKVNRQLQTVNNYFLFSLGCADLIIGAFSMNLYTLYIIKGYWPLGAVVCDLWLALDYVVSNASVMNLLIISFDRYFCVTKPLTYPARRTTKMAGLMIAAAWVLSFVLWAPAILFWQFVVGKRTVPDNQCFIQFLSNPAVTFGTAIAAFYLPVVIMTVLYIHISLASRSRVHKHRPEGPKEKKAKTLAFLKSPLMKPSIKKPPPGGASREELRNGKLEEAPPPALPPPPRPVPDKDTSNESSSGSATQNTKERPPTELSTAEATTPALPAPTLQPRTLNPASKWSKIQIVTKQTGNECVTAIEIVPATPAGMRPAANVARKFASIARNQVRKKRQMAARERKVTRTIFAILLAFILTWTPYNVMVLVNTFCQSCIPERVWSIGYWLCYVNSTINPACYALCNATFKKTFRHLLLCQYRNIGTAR
Of the large screens only hits and unclear results are named; the others gave an inactive call (follow-up assays come after a bar, where shown).

Cc1ccccc1OCc1nc(-c2ccccc2)no1	M1 ag -2.43, SF-1 act 71.2 | M1 agonist conf inactive | M4 ag counter inactive
N#Cc1cccc(NC(=O)c2nc(-c3ccccc3)n(-c3ccccc3)n2)c1	M1 ag 3.51 | M1 agonist conf inactive | M4 ag counter inactive
CCOC(=O)c1oc2ccccc2c1NC(=O)c1cccc(OC)c1	none
O=C(NCC1COc2ccccc2O1)C1CCCN(S(=O)(=O)c2cccc3nsnc23)C1 (centres undefined)	M1 ag 3.17 (no result: mHtt clearance) | M1 agonist conf inconclusive | M4 ag counter inactive
COCCn1c(C)cc(C(=O)CSc2nnc3scc(-c4ccc(Cl)cc4)n23)c1C	none
Cc1c(C(=O)N2CCc3ccccc3C2)sc2nc(-c3ccccc3)cn12	M1 ag 2.4 (no result: mHtt clearance) | M1 agonist conf inactive | M4 ag counter inconclusive
Cc1cccc(-c2nc(CSCC(=O)N3CCN(c4ccccn4)CC3)c(C)o2)c1	M1 antagonist -3.74, M1 ag 3.84 | M1 agonist conf inactive | M4 ag counter inconclusive
CCc1nc(SCC(=O)Nc2cc(C)on2)c2c(=O)n(C)c(=O)n(C)c2n1	none
COc1cc(C(=O)Nc2nnc(CC(=O)N3CCOCC3)s2)cc(OC)c1OC	none (no result: mHtt clearance)
COc1ccc(C(NC(N)=O)c2ccccc2)cc1 (centres undefined)	none (no result: mHtt clearance)
CC1N(O)C(C)(C)C(c2ccccc2)=[N+]1[O-] (centres undefined)	none (no result: M1 antagonist, M1 ag, D1 mod, RORA act, SF-1 act)
CCC(C)NC(=O)C1CCCN(S(=O)(=O)c2ccc(-n3cnnn3)cc2)C1 (centres undefined)	none
Cc1ccc(Nc2nc(N)nc(CSCCO)n2)cc1	none (no result: M1 antagonist, M1 ag, D1 mod, RORA act, SF-1 act)
CCc1nc(SCC(=O)N2CCC(C)CC2)c2c(=O)n(C)c(=O)n(C)c2n1	M1 antagonist -3.5, M1 ag 3.4 (no result: mHtt clearance) | M1 agonist conf inconclusive | M4 ag counter inactive
COC(=O)c1cc(=O)n(CCc2ccc(OC)c(OC)c2)c(=Nc2ccc(F)c(Cl)c2)s1	none (no result: M1 antagonist, M1 ag, D1 mod, RORA act, SF-1 act)
CCCc1nc(SCc2cccnc2)c2c(=O)n(C)c(=O)n(C)c2n1	M1 antagonist -1, M1 ag 2.6 (no result: D1 mod) | M1 agonist conf -25 | M4 ag counter -81
COC(=O)CSc1nc(C)c(Oc2ccccc2)c(=O)[nH]1	none
CCn1c(N)c(C(=O)NCC2CCCO2)sc1=S (centres undefined)	M1 ag 6.7 (no result: mHtt clearance) | M1 agonist conf inactive | M4 ag counter inactive
Cn1c(=O)c2c(nc(NCc3ccccc3)n2C)n(C)c1=O	none
Cc1nc(NC(C)c2ccccc2)c2oc3ccccc3c2n1 (centres undefined)	M1 ag 3.32 | M1 agonist conf inactive | M4 ag counter inactive
Cn1c(=O)c2c(nc(N3CCN(Cc4ccccc4)CC3)n2CCCc2ccccc2)n(C)c1=O	M1 ag 4.17 | M1 agonist conf inactive | M4 ag counter inactive
Cc1ccsc1-c1nc(CSCC(=O)N2CCN(c3ccccc3)CC2)c(C)o1	M1 antagonist -2.48, M1 ag 5.01 (no result: mHtt clearance) | M1 agonist conf -38.6 | M4 ag counter inconclusive
Cc1ccc2[nH]c(=O)c(CN(Cc3ccccc3Cl)C(=O)N3CCOCC3)cc2c1	M1 ag 2.24 | M1 agonist conf -29 | M4 ag counter -81.6
FC(F)(F)C(Oc1nc(NC2CCCCC2)nc(N2CCOCC2)n1)C(F)(F)F	none
C=CCn1c(=O)/c(=C/c2ccc(C)o2)s/c1=C(/C#N)C(=O)c1ccccc1	M1 ag 11.7 (no result: mHtt clearance) | M1 agonist conf 86 | M4 ag counter 275
O=C(NC(=S)Nc1ccccc1)c1csnn1	none (no result: M1 antagonist, M1 ag, D1 mod, RORA act, SF-1 act)
COc1ccc(C2N=C(c3ccccc3)C(C)(C)N2O)cc1OC (centres undefined)	none (no result: mHtt clearance)
CC(C)C(OC(=O)c1ccco1)C(=O)NC1CCCCC1 (centres undefined)	M1 ag 2.23 | M1 agonist conf inactive | M4 ag counter inactive
O=C(Cc1ccccc1)Nc1cccc(-c2nnc(-c3ccco3)o2)c1	M1 ag 5.2 (no result: D1 mod) | M1 agonist conf inactive | M4 ag counter inactive
Cn1cc(C(=O)c2ccc(F)cc2)cc1-c1nc2ccccc2n1C	M1 ag 3.2 | M1 agonist conf inactive | M4 ag counter inconclusive
Cc1ccccc1NC(=O)C(C#N)Cc1cccnc1 (centres undefined)	none
